Sampled rows, rich in hits. Any-hit rate of the full collection: about 4.7%.
Jurkat NFkB inh = inhibitors of induced NF-kB luciferase reporter, primary screen, TCR NF-kB activation inhibitor project, cell-based, luminescence, uHTS; actives 0.53% (n = 330,000); AID 435003, 2010; Jurkat, PMA/ionomycin-induced NF-kB luciferase reporter; inhibition, % at 4 µM; in the data active means inhibition above about 50%
IMP-1 inh = IMP-1 metallo-beta-lactamase inhibitors, primary screen, biochemical, epi-absorbance readout, Pseudomonas aeruginosa enzyme; metallo-beta-lactamase IMP-1 (Pseudomonas aeruginosa); purified IMP-1, nitrocefin hydrolysis, epi-absorbance fluorescence; inhibition, % at 5.6 µM; actives 0.45% (n = 290,000);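 active means inhibition above the mean plus 3 SD of all compounds in the same screening run, cut at about 4.5% in these data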
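Assay system: purified IMP-1; Quantity: IMP-1 0.2 nM before substrate addition; Medium: HEPES buffer pH 7.1 with ZnSO4 and Brij 35; Incubation: 15 min enzyme–compound preincubation, then 25 min nitrocefin reaction, 25 °C; Signal: fluorescence quenching readout, ex 480/em 530 nm; Controls: DMSO with and without IMP-1; Repeats: singlicate testing.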
Mdm2-MdmX inh = inhibitors of human Mdm2-MdmX association, primary screen, cell-based, luminescence, split luciferase, SaOS-2, uHTS | SaOS-2 split-luciferase Mdm2/MdmX complementation | actives 3% (n = 330,000) | inhibition, % at 8 µM | Protein Mdm4 (Homo sapiens) + E3 ubiquitin-protein ligase Mdm2 (Homo sapiens), … | AID 485346, 2010;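 active means inhibition of at least 50% at 8 µM in the primary screen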
Target sequence (O15151 whole entry, looked up): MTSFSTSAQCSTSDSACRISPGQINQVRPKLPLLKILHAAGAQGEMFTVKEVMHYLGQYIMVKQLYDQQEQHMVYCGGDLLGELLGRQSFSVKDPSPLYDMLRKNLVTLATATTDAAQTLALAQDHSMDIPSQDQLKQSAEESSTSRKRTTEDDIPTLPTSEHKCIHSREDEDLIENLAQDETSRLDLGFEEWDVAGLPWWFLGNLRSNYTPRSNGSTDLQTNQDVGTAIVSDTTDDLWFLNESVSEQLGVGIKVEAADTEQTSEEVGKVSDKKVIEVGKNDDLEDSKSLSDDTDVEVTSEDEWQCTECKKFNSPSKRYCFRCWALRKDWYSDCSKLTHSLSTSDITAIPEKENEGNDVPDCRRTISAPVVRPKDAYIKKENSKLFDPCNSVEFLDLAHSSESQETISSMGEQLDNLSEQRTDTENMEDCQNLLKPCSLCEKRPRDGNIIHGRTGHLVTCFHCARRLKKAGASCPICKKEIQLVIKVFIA
Target sequence (Q00987 whole entry, looked up): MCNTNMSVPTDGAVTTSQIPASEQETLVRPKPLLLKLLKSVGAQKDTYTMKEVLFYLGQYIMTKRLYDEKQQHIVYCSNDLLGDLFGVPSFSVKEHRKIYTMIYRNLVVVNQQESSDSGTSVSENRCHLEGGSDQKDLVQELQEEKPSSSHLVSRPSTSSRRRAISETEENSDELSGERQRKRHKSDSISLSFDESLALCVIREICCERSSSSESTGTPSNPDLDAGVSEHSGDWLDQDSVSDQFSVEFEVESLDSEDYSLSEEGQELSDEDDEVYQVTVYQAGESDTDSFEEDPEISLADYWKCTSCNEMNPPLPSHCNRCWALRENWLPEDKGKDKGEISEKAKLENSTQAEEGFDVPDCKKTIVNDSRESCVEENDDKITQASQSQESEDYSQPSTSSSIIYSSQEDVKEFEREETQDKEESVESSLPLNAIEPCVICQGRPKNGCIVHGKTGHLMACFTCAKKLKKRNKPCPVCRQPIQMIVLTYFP
aSyn UTR inh = MLPCN primary screen, SNCA 5' untranslated region; alpha-synuclein 5'UTR reporter, inhibitor activity; inhibition, % (tested at 7.5 µM); actives 0.82% (n = 300,000); in the data active means inhibition above about 60%;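 further: H4 neuroglioblastoma cells stably carrying SNCA 5'UTR luciferase fusion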
VIM-2 inhibitor = VIM-2 metallo-beta-lactamase inhibitors, primary screen, biochemical, epi-absorbance readout, Pseudomonas aeruginosa enzyme | purified VIM-2, nitrocefin hydrolysis, epi-absorbance fluorescence | inhibition, % at 5.6 µM | actives 0.89% (n = 290,000);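 active means inhibition above the mean of all tested compounds plus 3 SD, cutoff set per screening run, cut at about 7.5% in these data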;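 further: red hydrolysis product quenches plate fluorescence so inhibitors raise well fluorescence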
697 NFkB inh = inhibitors of PMA/ionomycin-induced NF-kB reporter, 697 cells, primary screen, B-cell NF-kB inhibitor project, cell-based, luminescence, uHTS; actives 0.33% (n = 330,000); inhibition, % at 4 µM; AID 435022, 2010; 697 B-cell NF-kB luciferase reporter, 16 h; in the data active means inhibition above about 35%
Mdm2-MdmX conf = Mdm2-MdmX complex disruptors, retested hits, confirmation, luminescence, single concentration | shares compounds with Mdm2-MdmX inh | inhibition, % at 8 µM | actives 55% (n = 10,000) | Mdm2-MdmX binding, luminescent assay; in the data active means inhibition above about 40%
Full FLuc ctr = full-length luciferase signal inhibition, confirmation, counter-screen for Mdm2/MdmX interaction inhibitor project, cell-based, single concentration, SaOS-2; shares compounds with Mdm2-MdmX inh; SaOS-2 full-length luciferase counterscreen, luminescence; inhibition, % at 8 µM; actives 77% (n = 6,200); AID 504607, 2011;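 active means mean inhibition at 8 µM reaching about 37%, which flags the compound as non-specific, limit read from the data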;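 further: p53-null SaOS-2 cells with luciferase driven by a doxycycline-inducible promoter; compound on cells about two nights before reading with doxycycline added after day one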
Of the large screens only hits and unclear results are named; the others gave an inactive call (follow-up assays come after a bar, where shown).

Cc1ccc(-n2c3nc(=O)[nH]c(=O)c-3cc3cc([N+](=O)[O-])ccc32)cc1	Mdm2-MdmX inh 58 | Mdm2-MdmX conf 46 | Full FLuc ctr 38
O=C(Nc1cc(S(=O)(=O)Nc2ccc(Cl)cc2)ccc1N1CCCCC1)c1ccc(F)cc1	Mdm2-MdmX inh 72 | Mdm2-MdmX conf inactive
O=S(=O)(c1cccc2cnccc12)N1CCCNCC1	Mdm2-MdmX inh 59 | Mdm2-MdmX conf 47 | Full FLuc ctr 65
COc1ccc(-c2csc3ncnc(NCCO)c23)cc1	Mdm2-MdmX inh 71 | Mdm2-MdmX conf 59 | Full FLuc ctr inactive
N#CCSc1nc2ccccc2c2nc3ccccc3n12	Mdm2-MdmX inh 86.8 | Mdm2-MdmX conf 62.6 | Full FLuc ctr 87.2
CCOC(=O)N1CCN(c2c(F)cc3[nH]c(=S)[nH]c3c2Br)CC1	Mdm2-MdmX inh 61 | Mdm2-MdmX conf 58 | Full FLuc ctr 47
O=C(CC(Nc1ccc(Cl)cc1Cl)C(=O)O)c1ccccc1 (configuration not stated)	Mdm2-MdmX inh 71.4 | Mdm2-MdmX conf 79.5 | Full FLuc ctr 63.4
O=[N+]([O-])c1ccc(O)c(-c2nc(-c3ccccc3)c(-c3cccs3)[nH]2)c1	Mdm2-MdmX inh 85 | Mdm2-MdmX conf 89 | Full FLuc ctr 49
COC(=O)c1ccc2c(c1)C(C)(C)C(/C=C/c1ccc(O)cc1)=[N+]2C	Mdm2-MdmX inh 85, aSyn UTR inh 119 | Mdm2-MdmX conf 100 | Full FLuc ctr 51
Cc1nc(Nc2nc(CSc3nc4ccccc4[nH]3)cc(=O)[nH]2)nc2ccccc12	Mdm2-MdmX inh 55 | Mdm2-MdmX conf 65 | Full FLuc ctr 61
Cc1ccc(C)c(CN2CCC(CNC(=O)Nc3cccc(Cl)c3C)CC2)c1	none
CCCCn1c(N)c(N(CCC(C)C)C(=O)c2ccc3c(c2)OCCO3)c(=O)[nH]c1=O	none (no result: IMP-1 inh, VIM-2 inhibitor)
O=C(CSc1nnnn1-c1cccc(F)c1)NC1CC1	none (no result: IMP-1 inh, aSyn UTR inh, VIM-2 inhibitor)
CCc1nnc(NC(=O)CSc2nnc(CNc3ccc(F)cc3)n2C2CCCCC2)s1	none
CCCSc1nc2c(cnn2-c2ccc(C)cc2)c(=O)[nH]1	Mdm2-MdmX inh 50 | Mdm2-MdmX conf inactive
COc1cccc(C(=O)Nc2ccccc2)c1	none
Cc1ccc(-c2nnc(SCC(=O)Nc3ccccc3F)o2)cc1	Mdm2-MdmX inh 80, aSyn UTR inh 92 | Mdm2-MdmX conf 67 | Full FLuc ctr inactive
C=C(C)Cn1c(NCCC)nc2c1c(=O)n(C)c(=O)n2C	none
Cc1cc(Cl)n2ncc(-c3ccccc3)c2n1	Mdm2-MdmX inh 63 | Mdm2-MdmX conf inactive
Cc1nn2c(N3CCOCC3)cc(C(C)C)nc2c1-c1ccccc1	none
CCc1cccc(CC)c1NC(=S)NCCc1c(C)[nH]c2ccccc12	Mdm2-MdmX inh 51 | Mdm2-MdmX conf inactive
CCOC(=O)C1=CNS(=O)(=O)NC1c1ccc(OC(C)=O)cc1 (configuration not stated)	none (no result: Jurkat NFkB inh, IMP-1 inh, aSyn UTR inh, VIM-2 inhibitor)
CCc1ccccc1NC(=O)CN1CCN(C(=O)CNC(=O)c2ccc(-c3ccccc3)cc2)CC1	Mdm2-MdmX inh 50 (no result: IMP-1 inh, aSyn UTR inh, VIM-2 inhibitor) | Mdm2-MdmX conf inactive

Source: PubChem BioAssay (several laboratories)
